Measurements: ChEMBL document CHEMBL1159063, “Apoptotic activities in closely related styryllactone stereoisomers toward human tumor cell lines: Investigation of synergism of styryllactone-induced apoptosis with TRAIL” (Bioorg Med Chem, 2010)
pIC50: −log10 of the molar value.

Key:
MCF7 [1] = test: Antiproliferative activity against human MCF7 cells after 48 hrs by SRB assay; assay type: functional, cell-based; conditions: for IC50: mcf7; for pIC50: Homo sapiens, MCF7, 48 h, read-out: IC50
How it was run: (§1)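 Cells grown in RPMI with 10% fetal calf serum at 37 °C, 5% CO2, replated 24 h before use, >90% trypan blue viability. DMSO stocks (1 mg/ml) diluted in medium; 48 h exposure at 37 °C, triplicate wells, concentrations up to 250 µM. Fixed with cold TCA, SRB stained, dye solubilized in 10 mM Tris pH 10.5, A570. Percent inhibition calculated versus untreated cells after subtracting cell-free blanks.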

[2] = Cytotoxicity against human MCF12A cells after 48 hrs by SRB assay; assay type: cell-based, MCF-12A; conditions: for IC50: mcf-12a; for pIC50: Homo sapiens, MCF-12A, 48 h, read-out: IC50; how it was run: as §1
CCRF-CEM [3] = test: Antiproliferative activity against human CEM cells after 48 hrs by SRB assay; assay type: functional, cell-based; conditions: for IC50: ccrf-cem; for pIC50: Homo sapiens, CCRF-CEM, 48 h, read-out: IC50; how it was run: as §1
MCF7 [4] = test: Antiproliferative activity against human MCF7 cells at 250 uM after 48 hrs by SRB assay; assay type: functional, cell-based; conditions: for inhibition at 250 µM: Homo sapiens, MCF7, 48 h; how it was run: as §1
[5] = Cytotoxicity against human MCF12A cells at 250 uM after 48 hrs by SRB assay; assay type: cell-based, MCF-12A; conditions: read-out: INH; how it was run: as §1
CCRF-CEM [6] = test: Antiproliferative activity against human CEM cells at 250 uM after 48 hrs by SRB assay; assay type: functional; how it was run: as §1
CCRF-CEM [7] = test: Cytotoxicity against human CEM cells assessed as late apoptotic/necrotic cells at 120 uM after 24 hrs by Annexin-V-FITC and porpidium iodide staining based flow cytometry; assay type: functional
How it was run: (§2)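 CEM cells at 10⁶/ml incubated 24 h at 37 °C with 120 µM agent from fresh DMSO stocks. Cells then washed in ice-cold PBS and taken into binding buffer (10 mM HEPES, 140 mM NaCl, 2.5 mM CaCl2). Annexin V-FITC and PI were added for 15 min in the dark at ambient temperature. Flow cytometry read 520/620 nm, gated on forward scatter to remove debris, counting 10,000 cells. Three experiments.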

CCRF-CEM [8] = test: Cytotoxicity against human CEM cells assessed as early apoptotic cells at 120 uM after 24 hrs by Annexin-V-FITC and porpidium iodide staining based flow cytometry; assay type: functional; how it was run: as §2
CCRF-CEM [9] = test: Cytotoxicity against human CEM cells assessed as viable cells at 120 uM after 24 hrs by Annexin-V-FITC and porpidium iodide staining based flow cytometry; assay type: functional; conditions: read-out: Activity; how it was run: as §2

| Structure (SMILES) | IC50 (MCF7 [1]) | IC50 (CCRF-CEM [3]) | pIC50 (MCF7 [1]) | pIC50 (CCRF-CEM [3]) | IC50 [2] | inhibition at 250 µM (MCF7 [4]) [%] | cytotoxicity at 48 h, 250 µM [5] [%] | inhibition at 250 µM (CCRF-CEM [6]) [%] | Inhibition (MCF7 [4]; mcf7) [%] | pIC50 [2] | Activity (CCRF-CEM [7]) [%] | Activity (CCRF-CEM [8]) [%] | viability at 120 µM (CCRF-CEM [9]) [%] |
| --- | --- | --- | --- | --- | --- | --- | --- | --- | --- | --- | --- | --- | --- |
| COC(=O)C[C@H](O)[C@@H]1O[C@@H](c2ccccc2)[C@H](O)[C@@H]1O | Not Active | Not Active |  |  | Not Active | < 50 | < 50 | < 50 |  |  |  |  |  |
| O=C1C[C@@H](O)[C@@H]2O[C@H](c3ccccc3)[C@@H](O)[C@@H]2O1 | Not Active | Not Active |  |  | Not Active |  | < 50 | < 50 | < 50 |  |  |  |  |
| COC(=O)C[C@H](O)[C@@H]1O[C@@H](c2ccccc2)[C@@H](O)[C@@H]1O | Not Active | Not Active |  |  | Not Active | < 50 | < 50 | < 50 |  |  |  |  |  |
| COC(=O)C[C@@H](O)[C@@H]1O[C@H](c2ccccc2)[C@@H](O)[C@@H]1O (mixture of isomers) | Not Active | Not Active |  |  | Not Active | < 50 | < 50 | < 50 |  |  |  |  |  |

Further lines, with some results ahead:

| IC50 (MCF7 [1]) | IC50 (CCRF-CEM [3]) | pIC50 (MCF7 [1]) | pIC50 (CCRF-CEM [3]) | Structure (SMILES) | IC50 [2] | inhibition at 250 µM (MCF7 [4]) [%] | cytotoxicity at 48 h, 250 µM [5] [%] | inhibition at 250 µM (CCRF-CEM [6]) [%] | Inhibition (MCF7 [4]; mcf7) [%] | pIC50 [2] | Activity (CCRF-CEM [7]) [%] | Activity (CCRF-CEM [8]) [%] | viability at 120 µM (CCRF-CEM [9]) [%] |
| --- | --- | --- | --- | --- | --- | --- | --- | --- | --- | --- | --- | --- | --- |
|  |  | 4.00 | 4.62 | O=C1C=C[C@H]2O[C@@H](c3ccccc3)[C@H](O)[C@H]2O1 [ENT-ALTHOLACTONE] |  |  |  |  |  | 3.96 | 40 | 10 | 19 |
| Not Active | Not Active |  |  | COC(=O)C[C@H](O)[C@H]1O[C@@H](c2ccccc2)[C@H](O)[C@H]1O | Not Active | < 50 | < 50 | < 50 |  |  |  |  |  |
|  |  | 3.91 | 4.72 | O=C1C=C[C@@H]2O[C@H](c3ccccc3)[C@@H](O)[C@@H]2O1 [ALTHOLACTONE] |  |  |  |  |  | 3.92 | 19 | 33 | 19 |
